Hits are enriched below; roughly 4% of the tested compounds scored in any of these assays.
KCNQ1 inh – inhibitors of human KCNQ1 channel, primary screen, cell-based, thallium flux, high-throughput. 310,000 tested, 1.3% active. Potassium voltage-gated channel subfamily KQT member 1 (Homo sapiens), P51787. B-score at 10 µM. AID 2642, 2010. CHO-K1 KCNQ1, FluxOR thallium flux fluorescence; hits give high values;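 active means compounds whose thallium flux B-score, printed positive for inhibition, exceeds three library SD while starting fluorescence stays within three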;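 further: channel opened by potassium depolarization with thallium stimulus after 20 min compound exposure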
Target sequence (P51787 whole entry, looked up): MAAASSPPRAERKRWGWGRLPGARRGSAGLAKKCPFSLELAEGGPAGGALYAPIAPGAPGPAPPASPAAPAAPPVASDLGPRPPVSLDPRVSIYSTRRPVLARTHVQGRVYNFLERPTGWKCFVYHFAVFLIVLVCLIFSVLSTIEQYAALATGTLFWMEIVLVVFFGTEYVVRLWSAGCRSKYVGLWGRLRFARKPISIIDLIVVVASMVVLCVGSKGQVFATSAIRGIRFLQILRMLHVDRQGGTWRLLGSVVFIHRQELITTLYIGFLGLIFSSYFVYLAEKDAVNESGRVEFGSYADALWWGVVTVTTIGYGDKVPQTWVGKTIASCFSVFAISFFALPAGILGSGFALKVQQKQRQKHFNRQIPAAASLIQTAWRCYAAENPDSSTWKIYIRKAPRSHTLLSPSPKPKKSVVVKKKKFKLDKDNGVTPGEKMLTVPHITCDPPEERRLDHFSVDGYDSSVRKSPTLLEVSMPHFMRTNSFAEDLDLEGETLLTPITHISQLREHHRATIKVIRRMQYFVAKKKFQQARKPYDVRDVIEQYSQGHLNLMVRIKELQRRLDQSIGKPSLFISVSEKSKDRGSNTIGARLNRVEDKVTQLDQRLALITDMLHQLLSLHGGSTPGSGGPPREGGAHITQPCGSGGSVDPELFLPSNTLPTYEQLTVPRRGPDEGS
hERG rescue – hERG rescue from dofetilide block, primary screen, cell-based, CHO-hERG, FluxOR thallium flux, dofetilide IC70; Voltage-gated inwardly rectifying potassium channel KCNH2 (Homo sapiens), Q12809; dofetilide IC70 present; activation (rescue from dofetilide block), less the hit threshold, % at 10 µM; 310,000 tested, 0.51% active;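 active means activation above the mean of controls blocked by dofetilide plus 5 SD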;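 further: thallium influx through hERG after potassium depolarization seen as dye fluorescence rise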
PHOSPHO1 inh – PubChem AID 1565; Phosphoethanolamine/phosphocholine phosphatase (Homo sapiens), Q8TCT1; recombinant PHOSPHO1, absorbance phosphatase assay; inhibition, % at 13.3 µM; 290,000 tested, 1.1% active; in the data active means inhibition above about 60%
KCNK3 block – human KCNK3 channel inhibitors, primary screen, CHO cells, FluxOR thallium flux, B-score; Potassium channel subfamily K member 3 (Homo sapiens), O14649; FluxOR fluorescence; hits give low values; B-score at 10 µM; 340,000 tested, 0.84% active; AID 602410, 2012;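 active means B-score under library mean minus 4 SD, starting fluorescence ratio at most library mean plus 5 SD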;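 further: more negative B-score means stronger inhibition of thallium flux through KCNK3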
KCNQ1 act – potentiators or activators of KCNQ1 channel, primary screen, cell-based, thallium flux, high-throughput | Potassium voltage-gated channel subfamily KQT member 1 (Homo sapiens), P51787 | CHO-K1 KCNQ1, thallium flux FluxOR fluorescence; hits give high values | AID 2648, 2010 | B-score at 10 µM | 310,000 tested, 0.35% active;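 active means fluorescence ratio B-score, a plate-corrected score, at least three library SD, with initial intensity B-score within 5 SD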
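Assay system: stable KCNQ1 CHO-K1 line; medium: assay buffer, equal DMSO in all wells; timing: 90 min dye loading and 20 min compound exposure, both at room temperature; technique: kinetic FluxOR thallium fluorescence, 10-s 1-Hz baseline, 110-s post-stimulus read; read-out basis: B score of baseline-normalized fluorescence ratio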
KCNK9 inh – KCNK9 potassium channel inhibitors, primary screen, HEK293 cells, thallium flux | Potassium channel subfamily K member 9 (Homo sapiens), Q9NPC2 | FluxOR thallium flux fluorescence; hits give low values | B-score at 10 µM | 310,000 tested, 1.2% active;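 active means ratio B-score over 3 SD below the library mean, with starting fluorescence within 5 SD of its mean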;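 further: negative B-score means less thallium flux so channel inhibition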
Starred values were filed as active, the others as inactive; i = inactive; . = no result given.

SMILES	KCNQ1 inh	hERG rescue	PHOSPHO1 inh	KCNK3 block	KCNQ1 act	KCNK9 inh
C=CCOC(=O)C1=C(C)NC(=O)NC1c1ccc(Cl)cc1 (centres undefined)	i	-10.5	2.7	i	i	i
S=C(N/N=C/c1ccc(Cl)cc1)N1CCOCC1	i	8.6*	-5.0	i	i	i
COc1cccc(NC(=O)C2C3C=CC(C3)C2C(=O)O)c1 (centres undefined)	i	7.4*	29.1	i	i	i
O=C(Nc1ccccc1)OCCCCOC(=O)Nc1ccccc1	.	.	.	i	.	.
CCOC(=O)c1c(C)[nH]c(C)c1S(=O)(=O)NCC1CCN(Cc2cccc(Cl)c2)CC1	i	-5.6	33.2	i	i	i
Cc1cc(NC(c2cccnc2)c2ccc3cccnc3c2O)no1 (centres undefined)	i	-1.5	21.4	i	i	i
Cc1nc2sccn2c1-c1csc(NCc2ccccc2)n1	6*	-20.8	33.8	i	i	i
CC(=O)Oc1cc2c(C(=O)NCCCN3CCOCC3)c(C)oc2c2ccccc12	i	-4.2	-6.8	i	i	i
Oc1ccc(/C=N/Nc2cc(N3CCCC3)nc(N3CCCC3)n2)cc1O	i	-5.5	-12.0	i	i	i
CCOC(=O)c1c(C)oc2c1c(C(c1cccnc1)N1CCCCC1)c(O)c1ccccc12 (centres undefined)	6*	-7.4	10.7	i	i	i
O=C(NNc1c2ccccc2nc2ccccc12)c1ccccc1Cl	i	-3.1	19.2	i	9*	i
COc1ccccc1N1CCN(C(=O)CSc2nc3ccccc3[nH]2)CC1	i	-11.1	25.7	i	i	i
COc1ccccc1CCNC(=O)CC1C(=O)NCCN1CCCc1ccccc1 (centres undefined)	i	-5.3	23.8	i	i	i
CCOC(=O)c1c(NC(=O)Cn2nc(C(=O)O)c3ccccc3c2=O)sc(C)c1C	i	-21.1	39.9	i	i	i
CCCCN1C(=O)C(=O)N(CC(=O)N2N=C3/C(=C/c4ccco4)CCCC3C2c2ccco2)C1=O (centres undefined)	i	-27.0	62.2*	i	i	i
COC(=O)Cn1c(O)c(N=NC(=O)CNC(=O)c2ccncc2)c2ccccc21	i	-4.6	64.0*	i	i	i
Cc1cc(C)n2cc(CSc3nnc(-c4ccccc4)c(-c4ccccc4)n3)nc2n1	.	.	.	i	.	.
Fc1cccc2sc(Nc3nnc(-c4ccco4)o3)nc12	i	13.0*	-31.1	i	21*	i
COc1ccc(Cl)cc1NC(=O)Nc1ccc(Br)cn1	i	-6.7	1.7	i	i	i
CC(=O)Nc1ccc(NC(=O)C(C)OC(=O)/C(C#N)=C/c2ccc(N(C)C)cc2)cc1 (centres undefined)	i	-32.6	.	i	i	i
CC1CCN(C(=S)NC(=O)c2cccc([N+](=O)[O-])c2)CC1	i	12.9*	-1.9	i	9*	i
CCC(C)NC(=S)N1CCN(C(c2ccccc2)c2ccccc2)CC1 (centres undefined)	i	-6.7	-14.1	i	i	-7.66*
O=C(c1ccco1)N1CCN=C1SCc1ccc(F)cc1	i	-7.6	-6.0	i	39*	i
O=C(Nc1ncc([N+](=O)[O-])s1)c1cccc([N+](=O)[O-])c1	8*	-24.9	43.6	i	i	i
COc1ccc(OC)c(NC(=O)C(=O)NNC(=O)C23CC4CC(CC(C4)C2)C3)c1	i	65.2*	3.7	i	10*	i
SMILES	KCNQ1 inh	hERG rescue	PHOSPHO1 inh	KCNK3 block	KCNQ1 act	KCNK9 inh
O=C(NC(=S)N1CCCc2ccccc21)c1ccco1	i	-3.6	24.7	i	i	i
COCCN(CCOC)Cc1c(O)ccc2c1O/C(=C\c1ccc(C)o1)C2=O	9*	-21.9	27.0	i	i	i
O=C(Cn1cnc2ccccc2c1=O)c1c[nH]c2ccccc12	i	-6.4	18.1	i	i	i
CSCCC(NC(N)=O)C(=O)Nc1ccc(C)cc1 (centres undefined)	i	-1.8	62.9*	i	i	i
N#CCc1ccccc1C(=O)OCC(=O)N(Cc1ccccc1)Cc1ccccc1	.	.	.	-9.37*	.	.
CN1CCN(CCCNC(=O)c2ccc(/C=C3\Sc4ccccc4N(Cc4ccc(F)cc4)C3=O)cc2)CC1	6*	-41.5	-10.1	i	i	i
O=C(c1ccccc1)[C@@H]1[C@@H](C(=O)c2ccc(F)cc2)[C@@]2(C(=O)Nc3ccccc32)[C@H]2c3ccccc3C=CN12	i	-5.6	-18.9	i	i	i
CCSc1nnc(NC(=O)CSc2nccn2-c2cccc(C)c2)s1	i	-1.8	58.5	i	i	i
O=C(c1cccc(S(=O)(=O)N2CCCc3ccccc32)c1)N1CCN(c2ccccc2)CC1	.	.	.	-9.52*	.	.
COc1cc(C(C)=O)ccc1OCC(O)CN1CCN(c2c(C)cccc2C)CC1 (centres undefined)	i	0.1	-21.3	i	i	i
CCCSc1nnc(Sc2nnnn2-c2ccccc2)s1	i	-7.8	-36.8	i	i	i
Cc1cccc(C(=O)Nc2sc(C)c(-c3ccccc3)c2C#N)c1	6*	-5.1	-17.0	i	i	i
CCOC(=O)NC(=S)Nc1ccc(C(C)(C)C)cc1Br	i	10.7*	29.8	i	22*	i
CC(=O)Nc1ccc(C(=O)N2CCc3cc4c(cc3C2C)OCCCO4)cc1 (centres undefined)	i	-9.2	13.1	i	i	i
COCCC(=O)N1CCC(Oc2ccc(C(=O)N3C[C@@H]4CCC[C@H]3C4)cc2)CC1	i	-6.6	11.9	i	i	i
CCc1ccccc1NC(=O)C1c2ccccc2Oc2ccccc21	i	-6.5	1.0	i	i	i
Cc1ccc([N+](=O)[O-])cc1NC(=O)c1ccc(C(C)(C)C)cc1	9*	-8.7	-13.6	i	i	i
CN1CCN(C(=O)C2CCCN(S(=O)(=O)c3ccc(Cl)cc3)C2)CC1 (centres undefined)	i	-10.6	65.4*	i	i	i
O=S(=O)(NCC(Nc1ccc(Cl)cc1)c1ccccc1)c1ccc(Cl)cc1 (centres undefined)	i	-0.5	-23.6	i	i	i
COc1ccc(C(=O)CSc2nnc(CNc3ccc(C)cc3C)n2Cc2ccco2)cc1	i	-14.0	91.3*	i	i	i
O=C(Cn1cnc2sc3c(c2c1=O)CCCC3)NCC(=O)Nc1ccc(F)cc1F	i	-6.7	64.9*	i	i	i

Screens deposited in PubChem by several laboratories.
